Experimental data published in ChEMBL document CHEMBL1135477, “Antifungal agents. 10. New derivatives of 1-[(aryl)[4-aryl-1H-pyrrol-3-yl]methyl]-1H-imidazole, synthesis, anti-candida activity, and quantitative structure-analysis relationship studies” (J Med Chem, 2002).
Values after ≈ are worked out from the molar mass of the structure shown. Each block holds one molecule with its values, some of them ahead of it.

Assays:
Type in all cases: functional
[1] = molecular target: Lanosterol 14-alpha demethylase (Candida albicans (strain SC5314 / ATCC MYA-2876) (Yeast), UniProt P10613); assay: Anticandida activity- (MIC90 compound) / (MIC90 bifonazole)
Lanosterol 14-alpha demethylase, sequence (P10613 whole entry): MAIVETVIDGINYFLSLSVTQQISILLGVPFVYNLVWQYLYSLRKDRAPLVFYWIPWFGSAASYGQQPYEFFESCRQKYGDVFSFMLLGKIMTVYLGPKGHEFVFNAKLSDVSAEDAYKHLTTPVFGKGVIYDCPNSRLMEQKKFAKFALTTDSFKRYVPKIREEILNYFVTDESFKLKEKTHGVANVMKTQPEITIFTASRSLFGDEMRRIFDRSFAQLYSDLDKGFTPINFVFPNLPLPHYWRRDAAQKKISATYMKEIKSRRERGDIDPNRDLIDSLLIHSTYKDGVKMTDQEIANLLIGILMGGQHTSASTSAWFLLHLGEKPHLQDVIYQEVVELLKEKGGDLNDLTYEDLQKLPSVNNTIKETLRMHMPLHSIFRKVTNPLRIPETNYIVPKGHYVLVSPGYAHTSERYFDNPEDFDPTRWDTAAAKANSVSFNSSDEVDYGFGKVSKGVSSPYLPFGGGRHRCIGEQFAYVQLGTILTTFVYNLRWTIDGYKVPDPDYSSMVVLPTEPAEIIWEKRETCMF

Candida albicans [2] = assay: In vitro antifungal activity against 40 strains of Candida albicans at pH 5.8
Method in brief: (§1)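 Broth serial-dilution MIC against 40 clinical C. albicans isolates from hospitalized patients, grown in Sabouraud broth at pH 7.2 or 5.8. Cells were pre-grown 18 h at 37 °C, inoculated at 10³/mL, and read at 24 h, 37 °C. Doubling dilutions ran 0.25–256 μg/mL from a DMSO/water solution. MIC was the lowest concentration with no visible growth against a DMSO/water blank.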

Candida albicans [3] = assay: In vitro antifungal activity against 40 strains of Candida albicans at pH 7.2; method in brief: as §1
Candida albicans [4] = assay: In vitro antifungal activity against 40 strains of Candida albicans at pH 7.2; (percent of resistant species at 256 ug/mL)
Method in brief: (§2)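 Broth serial-dilution test in Sabouraud broth at pH 7.2 or 5.8, against 40 fresh clinical C. albicans isolates from hospitalized patients. Inocula were 10³/mL, pre-grown 18 h at 37 °C in Sabouraud dextrose broth. Compound from a DMSO/water stock was twofold-diluted over 0.25–256 µg/mL. Visible growth was read at 24 h, 37 °C.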

Candida [5] = assay: Tested in vitro for antifungal activity against Candida species. at pH 5.8
Method in brief: (§3)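 Liquid serial-dilution MIC against 3 freshly isolated clinical Candida strains (two C. glabrata, one C. krusei) in Sabouraud broth at pH 7.2 or 5.8. Inoculum was 10³/mL after 18 h pre-culture at 37 °C, read at 24 h, 37 °C. Range was 0.25–256 μg/mL. Endpoint was no visible growth versus a DMSO/water blank.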

Candida albicans [6] = assay: IIn vitro antifungal activity against 40 strains of Candida albicans at pH 5.8; (percent of resistant species at 256 ug/mL); method in brief: as §2
Candida [7] = assay: Tested In vitro for antifungal activity against Candida species. at pH 7.2; (range is from 4 to 32); method in brief: as §3
Candida [8] = assay: Tested in vitro for antifungal activity against Candida species. at pH 5.8 ( range is from 8 to 16); method in brief: as §3
Candida [9] = assay: In vitro antifungal activity against 40 strains at pH 5.8,(percent of resistant species at 256 ug/mL); method in brief: as §2
Candida [10] = assay: Tested In vitro for antifungal activity against Candida species. at pH 7.2; method in brief: as §3
Candida albicans [11] = assay: In vitro antifungal activity against 40 strains of Candida albicans at pH 5.8; (range is from 1 to 16); method in brief: as §1
Candida albicans [12] = assay: In vitro antifungal activity against 40 strains of Candida albicans at pH 7.2; minimum inhibitory concentration (range is from 4 to 64); method in brief: as §1
Candida [13] = assay: Tested In vitro for antifungal activity against Candida species. at pH 7.2; (percent of resistant species at 256 ug/mL)
Method in brief: (§4)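 Broth serial-dilution test in Sabouraud broth at pH 7.2 or 5.8, against 3 fresh clinical non-albicans isolates (two C. glabrata, one C. krusei). Inocula were 10³/mL, pre-grown 18 h at 37 °C. Compound was twofold-diluted over 0.25–256 µg/mL and read at 24 h, 37 °C for visible growth.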

Candida albicans [14] = assay: In vitro antifungal activity against 40 strains of Candida albicans at pH 7.2; minimum inhibitory concentration (range is from 1 to 32); method in brief: as §1
Candida albicans [15] = assay: In vitro antifungal activity against 40 strains of Candida albicans at pH 5.8; (percent of resistant species at 256 ug/mL); method in brief: as §2
Candida [16] = assay: Tested in vitro for antifungal activity against Candida species. at pH 5.8; range is from 1 to 64; method in brief: as §3
Candida [17] = assay: Tested In vitro for antifungal activity against Candida species. at pH 7.2; (range is from 4 to 16); method in brief: as §3
Candida albicans [18] = assay: In vitro antifungal activity against 40 strains of Candida albicans at pH 5.8; value ranges from 0.5 to 4); method in brief: as §1
Candida [19] = assay: Tested in vitro for antifungal activity against Candida species. at pH 5.8 (percent of resistant species at 256 ug/mL); method in brief: as §4
Candida albicans [20] = assay: IIn vitro antifungal activity against 40 strains of Candida albicans at pH 7.2; minimum inhibitory concentration (range is from 0.5 to 16); method in brief: as §1
Candida [21] = assay: Tested In vitro for antifungal activity against Candida species. at pH 7.2; (range is from 8 to 16); method in brief: as §3
Candida albicans [22] = assay: In vitro antifungal activity against 40 strains of Candida albicans at pH 5.8; (range is from 0.25 to 32); method in brief: as §1
Candida [23] = assay: Tested in vitro for antifungal activity against Candida species. at pH 5.8; (range is from 4 to 8); method in brief: as §3
Candida albicans [24] = assay: Compound was tested for its anti-candida activity, expressed as ratio of minimum inhibitory concentration

- Ratio [1]: 32
Structure (SMILES): COc1ccc([C@H](Cc2cccc(Cl)c2)n2ccnc2)cc1

- Ratio [1]: 8
Structure (SMILES): COc1ccc(C[C@@H](c2ccc(OC)cc2)n2ccnc2)cc1

- Ratio [1]: 32
Structure (SMILES): COc1ccc([C@H](Cc2ccc([N+](=O)[O-])cc2)n2ccnc2)cc1

- Ratio [1]: 1.8
Structure (SMILES): Fc1ccc([C@@H](c2ccn(-c3ccc(Cl)cc3)c2)n2ccnc2)cc1

- Ratio [1]: 3
Structure (SMILES): Clc1ccc([C@@H](c2ccn(-c3ccc(Cl)cc3)c2)n2ccnc2)cc1

- Ratio [1]: 0.5
Structure (SMILES): Clc1ccc([C@@H](c2ccc(-n3cccc3)cc2)n2ccnc2)cc1

- Ratio [1]: 1
Structure (SMILES): O=[N+]([O-])c1ccc([C@@H](c2ccc(Cl)cc2)n2ccnc2)cc1

- Ratio [1]: 0.7
Structure (SMILES): Cc1ccc([C@@H](c2ccc(NC(=O)c3ccc(Cl)cc3Cl)cc2)n2ccnc2)cc1

- Ratio [1]: 29
Structure (SMILES): CCC(c1ccc(Cl)cc1)[C@@H](c1ccc(OC)cc1)n1cncn1 (some centres not stated)

- Ratio [1]: 63
Structure (SMILES): CC[C@@H](c1ccc(Cl)cc1)[C@@H](c1ccc(OC)cc1)n1cnnc1

- Ratio [1]: 62
Structure (SMILES): COc1ccc([C@@H]([C@@H](Cc2ccc(Cl)cc2Cl)c2ccc(Cl)cc2)n2cncn2)cc1

- Ratio [1]: 7.3
Structure (SMILES): CC[C@@H](c1ccc([N+](=O)[O-])cc1)[C@H](c1ccc(OC)cc1)n1ccnc1

- Ratio [1]: 10.5
Structure (SMILES): COc1ccc([C@@H]([C@@H](Cc2ccc(Cl)cc2Cl)c2ccc(Cl)cc2)n2ccnc2)cc1

- Ratio [1]: 21
Structure (SMILES): COc1ccc([C@H]([C@@H](Cc2ccc(Cl)cc2Cl)c2ccc(OC)cc2)n2ccnc2)cc1

- Ratio [1]: 32
Structure (SMILES): COc1ccc([C@H](Cc2ccccc2Cl)n2cncn2)cc1

Second part, the molecule before the results:

Structure (SMILES): Fc1ccc(-n2ccc([C@H](c3ccc(Cl)cc3)n3ccnc3)c2)cc1
- Ratio [1]: 1.8

Structure (SMILES): Clc1ccc(-n2ccc([C@@H](c3ccccc3)n3ccnc3)c2)cc1
- Ratio [1]: 0.5

Structure (SMILES): Cc1ccc([C@H](c2ccn(-c3ccccc3)c2)n2ccnc2)cc1
- Ratio [1]: 1

Structure (SMILES): c1ccc([C@H](c2ccn(-c3ccccc3)c2)n2ccnc2)cc1
- Ratio [1]: 4.1

Structure (SMILES): Nc1ccc([C@@H](c2ccccc2)n2ccnc2)cc1
- Ratio [1]: 2.5

Structure (SMILES): Cc1ccc([C@H](c2ccc([N+](=O)[O-])cc2)n2ccnc2)cc1
- Ratio [1]: 0.5

Structure (SMILES): Cc1ccc([C@@H](c2ccc(-n3cccc3)cc2)n2ccnc2)cc1
- Ratio [1]: 0.13

Structure (SMILES): O=[N+]([O-])c1ccc([C@@H](c2ccccc2)n2ccnc2)cc1
- Ratio [1]: 2.2

Structure (SMILES): c1ccc([C@@H](c2ccc(-n3cccc3)cc2)n2ccnc2)cc1
- Ratio [1]: 0.25

Structure (SMILES): FC(F)(F)c1ccc(-c2c[nH]cc2[C@@H](c2ccc(Cl)cc2Cl)n2ccnc2)cc1
- MIC (Candida albicans [2]): 4.8 µg/mL (≈ 11 µM)
- MIC50 (Candida albicans [2]): 4 µg/mL (≈ 9.17 µM)
- MIC90 (Candida albicans [2]): 8 µg/mL (≈ 18.3 µM)
- MIC (Candida albicans [3]): 7.63 µg/mL (≈ 17.5 µM)
- MIC50 (Candida albicans [3]): 4 µg/mL (≈ 9.17 µM)
- MIC90 (Candida albicans [3]): 8 µg/mL (≈ 18.3 µM)
- Resistance (Candida albicans [4]): 0%
- MIC (Candida [5]): 16 µg/mL (≈ 36.7 µM)
- MIC50 (Candida [5]): 16 µg/mL (≈ 36.7 µM)
- MIC90 (Candida [5]): 16 µg/mL (≈ 36.7 µM)
- Resistance (Candida albicans [6]): 0%
- Range (Candida [7]): 32 µg/mL
- Range (Candida [8]): 16 µg/mL
- Resistance (Candida [9]): 0%
- MIC (Candida [10]): 17.3 µg/mL (≈ 39.7 µM)
- MIC50 (Candida [10]): 16 µg/mL (≈ 36.7 µM)
- MIC90 (Candida [10]): 32 µg/mL (≈ 73.4 µM)
- Range (Candida albicans [11]): 16 µg/mL
- Range (Candida albicans [12]): 64 µg/mL
- Resistance (Candida [13]): 0%

Structure (SMILES): Cn1cc(-c2ccc(Cl)cc2)c([C@H](c2ccc(Cl)cc2Cl)n2ccnc2)c1
- MIC (Candida albicans [2]): 2.54 µg/mL (≈ 6.09 µM)
- MIC50 (Candida albicans [2]): 0.5 µg/mL (≈ 1.2 µM)
- MIC90 (Candida albicans [2]): 2 µg/mL (≈ 4.8 µM)
- MIC (Candida albicans [3]): 5.3 µg/mL (≈ 12.7 µM)
- MIC50 (Candida albicans [3]): 2 µg/mL (≈ 4.8 µM)
- MIC90 (Candida albicans [3]): 16 µg/mL (≈ 38.4 µM)
- Resistance (Candida albicans [4]): 0%
- Range (Candida albicans [14]): 32 µg/mL
- Resistance (Candida albicans [15]): 0%
- MIC (Candida [5]): 4.5 µg/mL (≈ 10.8 µM)
- MIC50 (Candida [5]): 2 µg/mL (≈ 4.8 µM)
- MIC90 (Candida [5]): 64 µg/mL (≈ 154 µM)
- Ratio [1]: 3
- Range (Candida [16]): 64 µg/mL
- Range (Candida [17]): 16 µg/mL
- MIC (Candida [10]): 6.1 µg/mL (≈ 14.6 µM)
- MIC50 (Candida [10]): 16 µg/mL (≈ 38.4 µM)
- MIC90 (Candida [10]): 32 µg/mL (≈ 76.8 µM)
- Range (Candida albicans [18]): 4 µg/mL
- Resistance (Candida [13]): 0%
- Resistance (Candida [19]): 0%

Structure (SMILES): CCn1cc(-c2ccc(Cl)cc2)c([C@H](c2ccc(Cl)cc2Cl)n2ccnc2)c1
- MIC (Candida albicans [2]): 2.36 µg/mL (≈ 5.48 µM)
- MIC50 (Candida albicans [2]): 1 µg/mL (≈ 2.32 µM)
- MIC90 (Candida albicans [2]): 2 µg/mL (≈ 4.64 µM)
- MIC (Candida albicans [3]): 3.2 µg/mL (≈ 7.43 µM)
- MIC50 (Candida albicans [3]): 1 µg/mL (≈ 2.32 µM)
- MIC90 (Candida albicans [3]): 2 µg/mL (≈ 4.64 µM)
- Resistance (Candida albicans [4]): 0%
- MIC (Candida [5]): 5.33 µg/mL (≈ 12.4 µM)
- MIC50 (Candida [5]): 4 µg/mL (≈ 9.29 µM)
- MIC90 (Candida [5]): 8 µg/mL (≈ 18.6 µM)
- Resistance (Candida albicans [6]): 0%
- Ratio [1]: 2.9
- Range (Candida albicans [20]): 16 µg/mL
- Range (Candida [21]): 16 µg/mL
- MIC (Candida [10]): 13.3 µg/mL (≈ 30.9 µM)
- MIC50 (Candida [10]): 16 µg/mL (≈ 37.1 µM)
- MIC90 (Candida [10]): 16 µg/mL (≈ 37.1 µM)
- Range (Candida albicans [22]): 32 µg/mL
- Resistance (Candida [13]): 0%
- Range (Candida [23]): 8 µg/mL
- Resistance (Candida [19]): 0%

Structure (SMILES): c1ccc(-c2ccc([C@@H](c3ccccc3)n3ccnc3)cc2)cc1 [BIFONAZOLE]
- MIC90 ratio (Candida albicans [24]): 1
